Measurements reported in ChEMBL document CHEMBL3425419, “Developing new chemical tools for DNA methyltransferase 1 (DNMT 1): a small-molecule activity-based probe and novel tetrazole-containing inhibitors” (Bioorg Med Chem, 2015).
Calls of active or inactive are those of the source.

Columns and labels:
[1] = target: DNA (cytosine-5)-methyltransferase 1 (Homo sapiens) (UniProt P26358); experiment: Inhibition of recombinant DNMT1 (unknown origin) after 90 mins by fluorescence assay
MCF7 [2] = experiment: Cytotoxicity against human MCF7 cells after 72 hrs by XTT assay; format: functional; details: for GI50: MCF7, 72 h
Outline: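 MCF-7 breast cancer cells exposed to a range of compound concentrations, and growth read by XTT anti-proliferation assay. GI50 is defined as the concentration giving 50% growth inhibition, taken from dose–response plots.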

MCF7 [3] = experiment: Induction of apoptosis in human MCF7 cells assessed as apoptotic cells at 10 uM after 6 hrs by FITC-Annexin V/propidium iodide staining-based FACS analysis relative to control; format: functional
Outline: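 Live MCF-7 cells treated with inhibitors at 10 µM, then stained with FITC Annexin V (apoptosis) and propidium iodide (cell death). Signals were quantified by flow cytometry against DMSO-treated cells.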

MCF7 [4] = experiment: Induction of apoptosis in human MCF7 cells assessed as dead cells at 10 uM after 6 hrs by FITC-Annexin V/propidium iodide staining-based FACS analysis relative to control; format: functional
Outline: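 Live MCF-7 cells treated with compound at 10 µM, then stained with FITC-Annexin V (apoptotic cells) and propidium iodide (dead cells). Signals quantified by flow cytometry and read from histograms.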

[5] = target: DNA (cytosine-5)-methyltransferase 1 (Homo sapiens) (UniProt P26358); experiment: Competitive inhibition of DNMT1 in (S)-Methyl 2-(2,5-dioxo-2,5-dihydro-1H-pyrrol-1-yl)-3-(5-(prop-2-yn-1-yloxy)-1H-indol-3-yl)propanoate labeled human MCF7 cells at 100 uM preincubated for 1 hr followed by cell labeling for 30 mins and clicked with TER-PEG-N3 measured after 2 hrs by Hoechst 33342 staining-based immunofluorescence assay
Outline: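 Live MCF-7 cells pretreated with competitor at 100 µM for 1 h, then given 5 µM alkyne probe for 30 min in the incubator. Cells were fixed (3.7% formaldehyde), permeabilised (0.1% Triton X-100), clicked with TER-PEG-N3, immunostained with anti-DNMT1 and Hoechst-stained. Imaging was by fluorescence microscopy in four channels (bright-field, probe, IF, nuclear).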

[6] = target: DNA (cytosine-5)-methyltransferase 1 (Homo sapiens) (UniProt P26358); experiment: Competitive inhibition of DNMT1 in (S)-Methyl 2-(2,5-dioxo-2,5-dihydro-1H-pyrrol-1-yl)-3-(5-(prop-2-yn-1-yloxy)-1H-indol-3-yl)propanoate labeled human MCF7 cells at 50 to 500 uM preincubated for 1 hr followed by cell labeling for 1 hr and clicked with TER-biotin-N3 for 2 hrs and pull down by Western blot analysis; format: cell-based
Outline: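 Mammalian cells pretreated with competitor at 50, 100 or 500 µM. Their lysates were then labelled with 10 µM alkyne probe for 1 h at room temperature and clicked for 2 h with TER-Biotin-N3. DNMT1 (~183 kDa) was detected by pull-down and western blot, with DMSO as the negative control.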

[7] = target: DNA (cytosine-5)-methyltransferase 1 (Homo sapiens) (UniProt P26358); experiment: Binding affinity to DNMT1 in human MCF7 cells at 10 uM preincubated for 1 hr post RG108, 1149 and (S)-Methyl 2-(2,5-dioxo-2,5-dihydro-1H-pyrrol-1-yl)-3-(4-(5-phenyl-2H-tetrazol-2-yl)phenyl)propanoate treatment followed by CuAAC click chemistry application measured after 2 hrs by gel fluorescence scanning assay; format: cell-based
Outline: (§1)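 Freshly prepared MCF-7 lysate (100 µg) labelled with 10 µM alkyne probe for 1 h at room temperature, then CuAAC click for 2 h. TER-PEG-N3 was used for in-gel fluorescence scanning, and TER-Biotin-N3 for pull-down followed by western blot against DNMT1. DMSO-treated cells served as the negative control.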

[8] = target: DNA (cytosine-5)-methyltransferase 1 (Homo sapiens) (UniProt P26358); experiment: Binding affinity to DNMT1 in human MCF7 cells at 10 uM preincubated for 1 hr post RG108, 1149 and (S)-Methyl 2-(2,5-dioxo-2,5-dihydro-1H-pyrrol-1-yl)-3-(4-(5-phenyl-2H-tetrazol-2-yl)phenyl)propanoate treatment followed by clicked with TER-Biotin-N3 for 2 hrs and pull down by Western blot analysis; format: cell-based; outline: as §1
[9] = Drug uptake in nucleus of human MCF7 cells at 5 uM preincubated for 30 hrs post RG108, 1149 and (S)-Methyl 2-(2,5-dioxo-2,5-dihydro-1H-pyrrol-1-yl)-3-(4-(5-phenyl-2H-tetrazol-2-yl)phenyl)propanoate treatment followed by clicked with TER-PEG-N3 measured after 2 hrs by Hoechst 33342 staining-based immunofluorescence assay; format: ADME, cell-based; details: mcf7, 2 h, in the assay text read “30 min” for “30 hrs”
Outline: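 MCF-7 cells incubated with 5 µM alkyne probe for 30 min in the incubator, fixed with 3.7% formaldehyde, permeabilised with 0.1% Triton X-100 and clicked with TER-PEG-N3. Anti-DNMT1 immunofluorescence and Hoechst nuclear staining followed. Localisation was read by fluorescence microscopy, with DMSO-only cells as control.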

DNA (cytosine-5)-methyltransferase 1 (Homo sapiens), sequence (P26358 whole entry): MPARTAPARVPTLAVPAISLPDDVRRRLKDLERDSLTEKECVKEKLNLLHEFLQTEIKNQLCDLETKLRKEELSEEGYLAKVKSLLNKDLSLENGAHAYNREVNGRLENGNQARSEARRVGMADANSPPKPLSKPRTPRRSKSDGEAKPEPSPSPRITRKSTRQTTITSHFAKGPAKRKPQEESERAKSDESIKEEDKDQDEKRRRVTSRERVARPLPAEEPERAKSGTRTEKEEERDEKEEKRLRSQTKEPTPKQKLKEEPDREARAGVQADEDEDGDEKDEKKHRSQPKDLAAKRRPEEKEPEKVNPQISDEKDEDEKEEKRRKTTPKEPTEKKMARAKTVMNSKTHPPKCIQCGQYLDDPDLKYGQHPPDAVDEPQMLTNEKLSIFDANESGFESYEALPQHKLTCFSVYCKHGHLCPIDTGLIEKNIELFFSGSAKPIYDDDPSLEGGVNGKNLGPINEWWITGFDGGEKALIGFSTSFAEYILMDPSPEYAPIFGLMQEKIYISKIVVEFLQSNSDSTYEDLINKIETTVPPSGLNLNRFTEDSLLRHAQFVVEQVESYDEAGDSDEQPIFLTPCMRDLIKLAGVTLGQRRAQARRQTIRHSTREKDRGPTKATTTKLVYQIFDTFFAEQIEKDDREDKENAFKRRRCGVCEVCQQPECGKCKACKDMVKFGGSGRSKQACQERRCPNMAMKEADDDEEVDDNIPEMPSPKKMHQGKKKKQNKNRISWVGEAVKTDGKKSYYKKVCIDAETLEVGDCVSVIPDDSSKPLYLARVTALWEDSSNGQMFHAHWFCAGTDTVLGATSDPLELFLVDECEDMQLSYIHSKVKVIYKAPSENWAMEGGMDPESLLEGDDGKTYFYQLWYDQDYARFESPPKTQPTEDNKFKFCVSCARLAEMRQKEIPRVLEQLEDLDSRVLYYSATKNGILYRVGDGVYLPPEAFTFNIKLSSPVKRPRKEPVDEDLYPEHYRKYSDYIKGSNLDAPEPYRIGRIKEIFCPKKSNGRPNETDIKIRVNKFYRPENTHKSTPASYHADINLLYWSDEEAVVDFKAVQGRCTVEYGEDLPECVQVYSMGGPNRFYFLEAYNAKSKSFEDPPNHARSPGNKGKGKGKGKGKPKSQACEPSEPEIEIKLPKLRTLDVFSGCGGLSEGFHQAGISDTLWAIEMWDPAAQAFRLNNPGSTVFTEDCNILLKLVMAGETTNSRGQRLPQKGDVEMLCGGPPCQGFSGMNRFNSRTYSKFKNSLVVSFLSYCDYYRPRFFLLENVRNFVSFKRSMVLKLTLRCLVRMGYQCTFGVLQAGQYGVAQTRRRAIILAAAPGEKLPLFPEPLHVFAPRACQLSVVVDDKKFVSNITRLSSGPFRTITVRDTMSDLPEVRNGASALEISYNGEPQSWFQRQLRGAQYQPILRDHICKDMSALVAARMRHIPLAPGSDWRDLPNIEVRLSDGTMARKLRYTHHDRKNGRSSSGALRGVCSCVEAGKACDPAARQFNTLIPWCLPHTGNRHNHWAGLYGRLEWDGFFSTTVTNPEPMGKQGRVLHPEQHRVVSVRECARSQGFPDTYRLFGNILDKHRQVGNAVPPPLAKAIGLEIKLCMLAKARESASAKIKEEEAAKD

inhibition [1] | SMILES | GI50 (MCF7 [2]) [nM] | Activity (MCF7 [3]) | Activity (MCF7 [4]) | inhibition [5] | inhibition [6] | growth inhibition (GI) (MCF7 [2]) | Activity [7] | Activity [8] | Drug uptake [9]
Active | COC(=O)[C@H](Cc1ccc(-n2nnc(-c3ccc(OC)cc3)n2)cc1)N1C(=O)C=CC1=O | 870 |  |  |  |  | Dose-dependent effect |  |  | 
Active | COC(=O)[C@H](Cc1ccc(-n2nnc(-c3ccc(F)cc3)n2)cc1)N1C(=O)C=CC1=O | 1160 |  |  |  |  | Dose-dependent effect |  |  | 
Active | COC(=O)[C@H](Cc1ccc(-n2nnc(-c3ccc(C(F)(F)F)cc3)n2)cc1)N1C(=O)C=CC1=O | 1770 |  |  |  |  | Dose-dependent effect |  |  | 
Active | COC(=O)[C@H](Cc1ccc(-n2nnc(-c3ccc(C(C)C)cc3)n2)cc1)N1C(=O)C=CC1=O | 380 |  |  |  |  | Dose-dependent effect |  |  | 
Active | COC(=O)[C@H](Cc1ccc(-n2nnc(-c3ccncc3)n2)cc1)N1C(=O)C=CC1=O | 1860 |  |  |  |  | Dose-dependent effect |  |  | 

More lines, now with the values behind:

SMILES | inhibition [1] | GI50 (MCF7 [2]) [nM] | Activity (MCF7 [3]) | Activity (MCF7 [4]) | inhibition [5] | inhibition [6] | growth inhibition (GI) (MCF7 [2]) | Activity [7] | Activity [8] | Drug uptake [9]
O=C(O)[C@H](Cc1c[nH]c2ccccc12)N1C(=O)c2ccccc2C1=O | Active | 128000 | Active | Active | Active | Active |  |  |  | 
O=C(O)[C@H](Cc1c[nH]c2ccccc12)N1C(=O)C=CC1=O | Active | 7310 |  |  | Active | Active |  |  |  | 
C#CCOc1ccc2[nH]cc(C[C@@H](C(=O)OC)N3C(=O)C=CC3=O)c2c1 |  | 290 | 61% |  |  |  | Dose-dependent effect | inactive | Active | Active
COC(=O)[C@H](Cc1ccc(-n2nnc(-c3ccc(OC(F)F)cc3)n2)cc1)N1C(=O)C=CC1=O | Active | 730 |  |  |  |  | Dose-dependent effect |  |  | 
COC(=O)[C@H](Cc1ccc(-n2nnc(-c3ccc(N(C)C)cc3)n2)cc1)N1C(=O)C=CC1=O | Active | 1080 |  |  |  |  | Dose-dependent effect |  |  | 
COC(=O)[C@H](Cc1ccc(-n2nnc(-c3ccccc3)n2)cc1)N1C(=O)C=CC1=O | Active | 300 | Active | Active | Active | Active | Dose-dependent effect |  |  | 
COC(=O)[C@H](Cc1ccc(-n2nnc(-c3cc(C)cc(C)c3)n2)cc1)N1C(=O)C=CC1=O | Active | 780 |  |  |  |  | Dose-dependent effect |  |  | 
CCCCCCOc1ccc(-c2nnn(-c3ccc(C[C@@H](C(=O)OC)N4C(=O)C=CC4=O)cc3)n2)cc1 | Active | 6150 |  |  |  |  | Dose-dependent effect |  |  | 
COC(=O)[C@H](Cc1ccc(-n2nnc(-c3cc(F)cc(F)c3)n2)cc1)N1C(=O)C=CC1=O | Active | 1100 |  |  |  |  | Dose-dependent effect |  |  | 
COC(=O)[C@H](Cc1ccc(-n2nnc(-c3cccc4ccccc34)n2)cc1)N1C(=O)C=CC1=O | Active | 480 |  |  |  |  | Dose-dependent effect |  |  | 
